Platelet DG rel: inhibitors of platelet dense granule secretion, primary screen, cell-based, MLPCN, human platelets; hit rate 0.22% among 300,000; human platelet-rich plasma, SFLLRN dense granule ATP release, luminescence; AID 1663, 2009; inhibition, %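 (compounds screened at 7.5 µM in platelet-rich plasma)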;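 active = mean replicate score, as percent of positive control, at or above 50; inconclusive = mean below 50 but at least one replicate at or above 50; inactive = mean and every replicate below 50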
SENP1 FRET inh: human SENP1 catalytic domain inhibitors, primary screen, biochemical, FRET, uHTS; Sentrin-specific protease 1 (Homo sapiens), Q9P0U3; recombinant SENP1 catalytic domain, CyPet-SUMO1-YPet FRET cleavage; inhibition, % at 10 µM; hit rate 0.21% among 360,000; AID 624204, 2012;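 active = inhibition at least 30% at 10 µM, raw YFP signal under a set limit, fluorescence ratio 0.5 to 1.5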;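 note: 0% = enzyme with DMSO and 100% = no enzyme wells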
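Controls: no-enzyme wells low, DMSO-plus-enzyme wells high control. Test system: human recombinant His6-tagged SENP1 catalytic domain enzyme. Reagent: SFCypet-SUMO1-SFYpet FRET protein substrate, 25 nM final. Doses: one dose per compound, 10 µM, 0.5% DMSO. Detection: FRET, CFP and YFP emission. Timing: 50 min reaction at room temperature.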
Myeloid diff 2: induction of myeloid progenitor differentiation, primary screen, cell-based, flow cytometry, MLPCN library. calls only at 10 µM. ER-HoxA9 myeloid progenitors, lysozyme-GFP differentiation. hit rate 1% among 360,000;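 active = normalized GFP-positive differentiation at or above the plate's own cutoff, the solvent-only control mean plus 3 SD; inconclusive = no clear call, values can overlap the other calls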;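 note: cells exposed to compound for four days before flow analysis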
VLA-4 inh: inhibition in human VLA-4 binding assay, primary screen, VLA-4 allosteric modulator project, MLPCN library, flow cytometry, VLA-4 expressing cells; Integrin alpha-4 (Homo sapiens), P13612; ligand binding flow cytometry; inhibition, % (about 7 µM as worked out from the volumes in the protocol); hit rate 0.2% among 330,000; in the data active = inhibition above about 50%
Target sequence (P13612 whole entry, looked up): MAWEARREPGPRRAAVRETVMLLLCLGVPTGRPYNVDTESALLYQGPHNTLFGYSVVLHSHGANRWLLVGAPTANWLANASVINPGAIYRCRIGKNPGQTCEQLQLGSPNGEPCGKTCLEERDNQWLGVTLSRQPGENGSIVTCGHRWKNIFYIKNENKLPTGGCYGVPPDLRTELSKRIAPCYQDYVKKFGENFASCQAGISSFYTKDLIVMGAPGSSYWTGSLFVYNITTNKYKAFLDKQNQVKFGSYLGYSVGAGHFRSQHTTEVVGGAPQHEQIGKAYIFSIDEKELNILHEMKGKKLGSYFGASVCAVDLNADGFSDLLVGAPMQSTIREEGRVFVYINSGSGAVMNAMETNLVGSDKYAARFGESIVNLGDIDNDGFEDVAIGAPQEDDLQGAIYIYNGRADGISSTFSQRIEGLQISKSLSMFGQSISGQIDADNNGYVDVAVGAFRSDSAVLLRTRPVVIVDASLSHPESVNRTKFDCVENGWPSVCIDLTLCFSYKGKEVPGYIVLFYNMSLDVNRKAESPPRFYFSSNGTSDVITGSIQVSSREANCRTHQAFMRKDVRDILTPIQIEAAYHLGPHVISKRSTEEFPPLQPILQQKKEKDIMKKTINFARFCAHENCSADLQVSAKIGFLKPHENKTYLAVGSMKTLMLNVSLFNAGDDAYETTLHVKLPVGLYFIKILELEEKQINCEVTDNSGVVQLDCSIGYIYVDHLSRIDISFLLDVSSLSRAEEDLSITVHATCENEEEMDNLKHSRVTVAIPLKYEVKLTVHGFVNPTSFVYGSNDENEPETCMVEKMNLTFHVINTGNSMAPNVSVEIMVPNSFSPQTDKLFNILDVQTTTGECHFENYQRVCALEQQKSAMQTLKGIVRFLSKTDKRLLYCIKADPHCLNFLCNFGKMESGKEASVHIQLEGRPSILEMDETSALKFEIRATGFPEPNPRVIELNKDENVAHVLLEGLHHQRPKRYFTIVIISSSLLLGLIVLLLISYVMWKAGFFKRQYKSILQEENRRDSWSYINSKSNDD
VLA-4 mod pick: retest of VLA-4 allosteric modulators, confirmation, cell-based, cherry-picked plates, U937, HUTS-21 LIBS antibody. shares compounds with VLA-4 inh. U937 cells, HUTS-21 LIBS mAb binding, flow cytometry; LDV ligand present at threefold Kd. inhibition, % at 6.7 µM. hit rate 2% among 1,300; in the data active = inhibition above about 40%;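 note: 0% = ligand without compound and 100% = no ligand background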
Numbers without * were called inactive; i = inactive; ? = inconclusive; · = no result shown; ! = a repeat was not active. Rows were chosen to be rich in hits. Some 1.5% of all compounds tested hit in one or more screens of this group.

SMILES | Platelet DG rel | SENP1 FRET inh | Myeloid diff 2 | VLA-4 inh | VLA-4 mod pick
Cc1ccc(C23CC4CC(CC(C(=O)N(C)C)(C4)C2)C3)cc1 | -2.5 | -0.6 | i | 1.1 | ·
S=c1nc[nH]c2c1ncn2C1CCCC1 | 11.2 | 1.7 | i | -9.3 | ·
CCc1nc(N)c(C#N)c(-c2cccnc2)c1C | -6.1 | 1.7 | i | -9.1 | ·
COc1cccc(OC)c1OCCCCc1c(C)n[nH]c1C | -1.4 | 1.9 | i | 58.6* | 2.6
COc1cccc2cc(C(=O)NCCN3CCOCC3)c(=O)oc12 | · | 2.0 | i | 40.6 | -18.3
CCc1ccc(C2C3=C(CC(C)(C)CC3=O)Nc3c2c(=O)[nH]c2nc(C)nn32)cc1 (stereo not given) | 1.9 | -30.2 | i | 57.0* | 6.4
COc1ccc(-n2c(Cc3cc(=O)[nH]c(=O)[nH]3)nnc2SCC(=O)N2CCC(C)CC2)cc1 | · | 3.0 | i | 10.4 | 0.3
COc1ccc(C)cc1NC(=O)Cn1c(=O)oc2ccccc21 | 6.4 | -0.5 | i | 43.8 | -20.0
O=C1c2cc(S(=O)(=O)NCCO)ccc2-c2ccc(S(=O)(=O)NCCO)cc21 | -3.0 | 5.3 | i | 20.6 | ·
CCc1ccc(-c2ccc(SCc3ccccn3)nn2)cc1 | -15.1 | -1.5 | i | -0.4 | ·
COc1ccc(S(=O)(=O)NCC(c2cccnc2)N2CCN(C)CC2)cc1OC (stereo not given) | -4.7 | -7.5 | i | -23.6 | ·
CC1CCC(NC(=O)Cn2c(=O)oc3ccccc32)CC1 (stereo not given) | 15.7 | -2.4 | i | -15.3 | -0.2
COC(=O)[C@H](Cc1c[nH]c2ccccc12)NC(=O)Nc1ccccc1OC | 0.1 | 1.5 | i | 22.4 | ·
CC1(C)CC(NC(=O)c2cc(S(=O)(=O)N3CCOCC3)c(Cl)cc2Cl)CC(C)(C)N1 | 2.4 | 2.2 | i | -6.3 | ·
Cc1ccccc1C(=O)N1CCC(C(=O)Nc2ccc(C(C)C)cc2)CC1 | 0.9 | 4.1 | i | 21.4 | 14.3
COc1ccc(OC)c(C(=O)COC(=O)CNC(=O)C2CCCCC2)c1 | -1.3 | 1.4 | i | 60.1* | -7.5
Cc1[nH]c2ccccc2c1/C=N/NC(=O)c1ccccc1 | 3.5 | 0.4 | i | 45.4 | -6.9
O=C(c1cc(-c2ccccn2)nc2c(Cl)cccc12)N1CCN(C(=O)C2CCCO2)CC1 (stereo not given) | 16.5 | -0.7 | i | 0.9 | -0.2
COc1ccc(C(C)=O)cc1Cn1c(C)c(C(=O)NCc2cccc(C(F)(F)F)c2)sc1=O | · | 1.2 | i | · | ·
O=C(COC(=O)c1ccc2ncsc2c1)Nc1ccccc1Cl | · | -2.2 | i | 12.1 | ·
COc1cc(C)nc(NS(=O)(=O)c2ccccc2Cl)n1 | -2.2 | -1.0 | i | 5.3 | -0.8
COc1cccc(/C=C2\Oc3ccc(O)cc3C2=O)c1O | 45.1 | -26.6 | i | -1.3 | ·
COc1ccc(Cl)cc1NC(=O)CN(C)C(=O)Cn1c(=O)oc2ccccc21 | -4.9 | 3.1 | i | -16.8 | -2.1
Cn1cc(CCCC(=O)NCc2ccccc2)c2ccccc21 | -4.1 | -0.8 | · | 15.9 | ·
Cc1ccccc1Oc1ccc(NC(=O)C2CC=CCC2C(=O)O)cc1 (stereo not given) | -6.8 | -5.9 | i | 53.7* | 4.5
SMILES | Platelet DG rel | SENP1 FRET inh | Myeloid diff 2 | VLA-4 inh | VLA-4 mod pick
COc1ccc(S(=O)(=O)Nc2cccc3c2O[C@@H](CN(C)Cc2ccc(C(=O)O)cc2)[C@@H](C)CN([C@H](C)CO)C3=O)cc1 | · | 1.2 | i | 0.2 | ·
O=C(O)c1ccccc1NC(=O)C(c1ccccc1)c1ccccc1 | -2.0 | -0.3 | i | -2.4 | 3.8
N#Cc1c(N)nc(SCc2ccccc2)c(C#N)c1-c1ccco1 | -4.1 | -19.4 | i | 3.1 | ·
Nc1ncnc(Nc2ccccc2)n1 | -3.7 | 0.2 | i | 54.5* | -4.9
CCCCN(CCCNC(=O)c1ccc2nc(N3CCOCC3)sc2c1)Cc1ccccc1 | 2.9 | -1.7 | i | -111.9 | 10.4
O=C(c1cc(-c2cccs2)nc2ccccc12)N1CCN(S(=O)(=O)c2cccc(F)c2)CC1 | 5.0 | 0.2 | i | 91.2* | 0.0
Cn1c(=O)c2c([nH]c(OCc3ccc(Cl)cc3Cl)[n+]2Cc2ccc(F)cc2)n(C)c1=O | ? | 1.8 | i | 1.4 | ·
CCCCc1ccc(-n2c(Cc3cccs3)n[nH]c2=S)cc1 | 1.7 | 0.3 | i | 55.1* | 3.7
CC(N)=Nc1ccc([N+](=O)[O-])cc1 | 6.4 | -1.2 | i | -0.7 | ·
COc1ccc(N2CCN(C(=O)c3ccc4ccccc4n3)CC2)cc1 | -0.2 | -2.7 | i | 41.0 | 7.0
CC(C)CNC(=O)CN(C1CCCCC1)S(C)(=O)=O | 25.3 | -0.9 | i | 5.2 | ·
Cc1ccc(CNC(=O)C2CCCCN2S(=O)(=O)c2ccccc2)cc1 (stereo not given) | -4.0 | 1.4 | i | 54.7* | 16.1
CC1CC(C)CN(CCCNC(=O)c2ccc3nc(N4CCOCC4)sc3c2)C1 (stereo not given) | -17.2 | -4.7 | i | 5.3 | ·
O=C(CSc1nnc(Cc2cc(=O)[nH]c(=O)[nH]2)n1-c1ccccc1)N1CCCCC1 | 3.3 | 9.0 | i | 4.5 | 3.7
COC(=O)CC1C(=O)NCCN1C(=S)Nc1ccccc1Cl (stereo not given) | 9.7 | -0.7 | i | 53.2* | 2.0
c1ccc(-c2nnc(CN3CCCCC3)o2)cc1 | 5.1 | 0.4 | i | 45.0 | -11.8
COc1ccc(CC(=O)Nc2ccc(OC(C)=O)cc2C(=O)O)cc1 | -3.6 | 1.7 | i | 11.5 | ·
C[C@]12CCC(=O)C=C1CC[C@@H]1[C@@H]2[C@@H](O)C[C@@]2(C)[C@H]1CC[C@]2(O)C(=O)COC(=O)CCC(=O)O | 11.1 | -5.8 | i | 53.4*! | 4.0
Cc1ccc(C(C(=O)NCCc2ccccc2)N(C(=O)c2csnn2)C2CC2)o1 (stereo not given) | -1.7 | 0.8 | i | 54.4* | 6.4
Cc1cc(=O)oc2cc(OC(C)C(=O)NCCCN3CCCC3=O)c(Cl)cc12 (stereo not given) | -9.6 | 2.8 | i | 51.8* | -3.5
O=c1c(C(c2ccc(Cl)cc2)c2c(O)nc3n(c2=O)CCS3)c(O)nc2n1CCS2 | 0.5 | -0.5 | i | 7.7 | ·

Screening results deposited in PubChem by several laboratories.
